Results reported in ChEMBL document CHEMBL4354879, “Bioisosteric Discovery of NPA101.3, a Second-Generation RET/VEGFR2 Inhibitor Optimized for Single-Agent Polypharmacology” (J Med Chem, 2020).
Active and inactive are the calls of the source. The calls are words filed in the database; no cut-off is given here.

How the values were obtained:
A549 = assay: Effect on MAPK phosphorylation in RET deficient human A549 cells at 1 to 100 nM measured after 2 hrs by western blot analysis; format: cell-based
[1] = Cytotoxicity against RET deficient human Nthy-ori 3-1 cells supplemented with fresh medium containing compound for every 2 to 3 days measured during compound dosing; format: cell-based
Summary of the method: (§1)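 Human RET-negative lines were seeded in six-well plates at 10000 cells/well, in 5% FCS (Nthy-ori-3-1) or 10% FCS (BCPAP, 8505-C, CALU-1, A549, PC-9). Drug or vehicle was added the day after plating, with medium changed every 2–3 days. Cells were counted every 2–3 days. IC50 was fitted from the last day of the growth curves.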

[2] = biological target: T1, SHC-transforming protein 1 (Homo sapiens) (UniProt P29353); assay: Effect on SHC phosphorylation in RET deficient human Calu1 cells at 1 to 100 nM measured after 2 hrs by western blot analysis
T1 sequence (whole entry): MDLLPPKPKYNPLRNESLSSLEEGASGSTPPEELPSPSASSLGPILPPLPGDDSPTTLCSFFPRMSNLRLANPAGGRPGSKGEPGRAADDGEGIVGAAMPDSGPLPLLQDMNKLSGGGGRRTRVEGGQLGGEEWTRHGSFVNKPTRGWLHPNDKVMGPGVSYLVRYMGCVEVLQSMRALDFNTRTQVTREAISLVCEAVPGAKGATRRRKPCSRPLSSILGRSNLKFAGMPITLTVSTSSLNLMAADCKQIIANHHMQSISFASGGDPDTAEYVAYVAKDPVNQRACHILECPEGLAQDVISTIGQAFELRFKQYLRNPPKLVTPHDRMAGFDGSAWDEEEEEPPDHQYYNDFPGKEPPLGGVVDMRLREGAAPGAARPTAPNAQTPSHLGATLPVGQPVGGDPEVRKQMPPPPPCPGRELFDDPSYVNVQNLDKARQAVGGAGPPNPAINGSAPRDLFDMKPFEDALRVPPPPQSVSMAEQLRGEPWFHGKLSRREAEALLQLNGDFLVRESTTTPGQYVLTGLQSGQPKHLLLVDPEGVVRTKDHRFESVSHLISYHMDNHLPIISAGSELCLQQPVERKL

Homo sapiens [3] = organism: Homo sapiens; assay: Effect on MAPK phosphorylation in RET deficient human Nthy-ori 3-1 cells at 1 to 100 nM measured after 2 hrs by western blot analysis
8505C = assay: Cytotoxicity against RET deficient human 8505C cells supplemented with fresh medium containing compound for every 2 to 3 days measured during compound dosing; format: functional, cell-based; summary of the method: as §1
[4] = biological target: NT-3 growth factor receptor (Homo sapiens) (UniProt Q16288); assay: Binding affinity to wild-type human partial length TRKC (Q531 to G825 residues) expressed in mammalian expression system at 100 nM by Kinomescan method relative to control
Sequence of NT-3 growth factor receptor (Homo sapiens) (Q16288 32-839 limits assumed): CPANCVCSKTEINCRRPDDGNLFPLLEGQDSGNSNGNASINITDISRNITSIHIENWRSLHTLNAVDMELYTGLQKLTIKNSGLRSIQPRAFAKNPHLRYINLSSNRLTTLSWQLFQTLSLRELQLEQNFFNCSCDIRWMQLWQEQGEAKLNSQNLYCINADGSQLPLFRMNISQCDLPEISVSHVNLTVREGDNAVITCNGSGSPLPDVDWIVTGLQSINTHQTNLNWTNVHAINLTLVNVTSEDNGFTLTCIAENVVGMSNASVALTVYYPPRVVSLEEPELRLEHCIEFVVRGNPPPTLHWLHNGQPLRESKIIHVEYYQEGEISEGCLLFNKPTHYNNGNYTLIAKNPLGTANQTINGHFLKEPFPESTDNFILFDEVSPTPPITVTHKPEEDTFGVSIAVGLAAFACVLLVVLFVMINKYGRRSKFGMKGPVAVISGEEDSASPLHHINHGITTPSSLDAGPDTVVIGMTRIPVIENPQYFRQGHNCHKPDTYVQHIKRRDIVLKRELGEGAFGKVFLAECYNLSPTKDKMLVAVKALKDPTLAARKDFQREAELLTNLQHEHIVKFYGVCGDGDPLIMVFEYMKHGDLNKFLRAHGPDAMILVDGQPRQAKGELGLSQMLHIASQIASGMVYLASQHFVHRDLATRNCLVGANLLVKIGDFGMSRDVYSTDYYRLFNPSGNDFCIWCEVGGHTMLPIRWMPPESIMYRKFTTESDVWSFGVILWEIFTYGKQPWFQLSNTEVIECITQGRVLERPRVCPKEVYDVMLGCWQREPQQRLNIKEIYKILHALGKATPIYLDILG

BCPAP = assay: Cytotoxicity against RET deficient human BCPAP cells supplemented with fresh medium containing compound for every 2 to 3 days measured during compound dosing; format: functional, cell-based; summary of the method: as §1
Mus musculus [5] = assay: In vivo inhibition of HRAS G12V mutant transfected in mouse NIH/3T3 cells implanted BALB/c nu/nu mouse assessed as reduction in MAPK phosphorylation in tumor at 1 mg/kg, po administered once daily via gavage for 3 days measured 3 hrs post-last dose by Western blot analysis; format: functional, organism-based
Mus musculus [6] = assay: In vivo inhibition of RET isoform 9 C634Y mutant transfected in mouse NIH/3T3 cells implanted BALB/c nu/nu mouse assessed as reduction in RET phosphorylation at Y1062 residue at 3 mg/kg, po administered once daily via gavage for 2 days measured 3 hrs post-last dose by Western blot analysis
PC-9 = assay: Cytotoxicity against RET deficient human PC9 cells supplemented with fresh medium containing compound for every 2 to 3 days measured during compound dosing; format: functional, cell-based; summary of the method: as §1
[7] = system: Proto-oncogene tyrosine-protein kinase receptor Ret (Homo sapiens), P07949 [C634R]; assay: Inhibition of RET isoform 9 C634R mutant (unknown origin) expressed in rat Rat1 assessed as reduction in RET phosphorylation at Y1062 residue at 0.3 nM measured after 2 hrs by Western blot analysis; format: cell-based
Sequence of Proto-oncogene tyrosine-protein kinase receptor Ret (Homo sapiens), P07949 [C634R] (P07949 whole entry C634R, canonical isoform): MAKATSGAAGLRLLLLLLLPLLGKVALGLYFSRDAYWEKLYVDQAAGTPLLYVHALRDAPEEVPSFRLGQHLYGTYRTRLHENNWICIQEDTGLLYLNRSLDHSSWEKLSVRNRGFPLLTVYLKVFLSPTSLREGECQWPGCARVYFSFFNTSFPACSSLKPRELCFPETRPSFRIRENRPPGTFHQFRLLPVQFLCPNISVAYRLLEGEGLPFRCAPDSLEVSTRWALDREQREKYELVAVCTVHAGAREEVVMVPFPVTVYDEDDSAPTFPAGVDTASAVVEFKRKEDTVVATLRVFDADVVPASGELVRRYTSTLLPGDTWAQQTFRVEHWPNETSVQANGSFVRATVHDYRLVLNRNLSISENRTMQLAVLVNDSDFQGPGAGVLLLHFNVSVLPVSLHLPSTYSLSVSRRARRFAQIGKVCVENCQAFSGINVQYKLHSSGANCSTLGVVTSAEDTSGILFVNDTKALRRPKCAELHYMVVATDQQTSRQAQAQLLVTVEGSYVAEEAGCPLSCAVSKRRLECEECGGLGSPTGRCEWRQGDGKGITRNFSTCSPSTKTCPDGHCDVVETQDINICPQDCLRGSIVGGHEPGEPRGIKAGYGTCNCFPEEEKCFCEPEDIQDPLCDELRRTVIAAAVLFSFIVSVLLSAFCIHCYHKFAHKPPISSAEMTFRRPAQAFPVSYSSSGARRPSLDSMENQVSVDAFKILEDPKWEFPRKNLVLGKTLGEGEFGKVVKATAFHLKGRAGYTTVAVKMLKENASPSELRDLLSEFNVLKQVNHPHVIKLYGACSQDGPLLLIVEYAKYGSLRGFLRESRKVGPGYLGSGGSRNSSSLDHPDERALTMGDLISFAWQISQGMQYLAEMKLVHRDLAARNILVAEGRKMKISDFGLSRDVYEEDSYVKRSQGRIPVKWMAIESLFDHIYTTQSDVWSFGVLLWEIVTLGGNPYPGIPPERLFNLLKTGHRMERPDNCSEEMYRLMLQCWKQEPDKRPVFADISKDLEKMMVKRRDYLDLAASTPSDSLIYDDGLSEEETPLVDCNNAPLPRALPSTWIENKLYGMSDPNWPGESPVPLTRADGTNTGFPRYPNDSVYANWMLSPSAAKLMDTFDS
Summary of the method: (§2)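 RAT1 fibroblasts expressing RET-9 C634R, serum-starved, treated 2 h with 0.1–10.0 nM; 50 μg lysate blotted for RET pY905 and pY1062, normalized to total RET; ECL detection.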

[8] = Toxicity in BALB/c nu/nu mouse assessed as change in globulin level at 10 mg/kg, po administered daily for 7 days; format: organism-based; conditions: in vivo, 168 h
Mus musculus [9] = assay: In vivo inhibition of RET isoform 9 C634Y mutant transfected in mouse NIH/3T3 cells implanted BALB/c nu/nu mouse assessed as reduction in MAPK phosphorylation in tumor at 1 mg/kg, po administered once daily via gavage for 3 days measured 3 hrs post-last dose by Western blot analysis
[10] = system: Proto-oncogene tyrosine-protein kinase receptor Ret (Homo sapiens), P07949 [M918T]; assay: Inhibition of Ret isoform 9 M918T mutant in human MZ-CRC-1 cells assessed as reduction in SHC phosphorylation at 0.3 to 30 nM measured after 2 hrs by Western blot analysis; format: cell-based
Sequence of Proto-oncogene tyrosine-protein kinase receptor Ret (Homo sapiens), P07949 [M918T] (P07949 whole entry M918T, the tested form may be a part, canonical isoform): as the sequence (P07949 whole entry C634R, canonical isoform) above, with R634C, M918T counted along it

Homo sapiens [11] = organism: Homo sapiens; assay: Inhibition of CCDC6/RET isoform 9 (unknown origin) expressed in mouse NIH/3T3 cells assessed as reduction in RET phosphorylation at Y905 residue at 1 to 100 nM measured after 2 hrs by Western blot analysis; format: cell-based
Summary of the method: (§3)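 Serum-starved RAT1 (RET point mutants) or NIH3T3 (RET rearrangements) cells expressing short RET-9 isoform, treated 2 h; 50 μg total lysate immunoblotted with anti-phospho-Y1062 and anti-phospho-Y905 RET antibodies, normalized to total RET; ECL detection. Compound from 50 mM DMSO stock diluted in growth medium.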

Homo sapiens [12] = organism: Homo sapiens; assay: Inhibition of NCOA4/RET isoform 9 (unknown origin) expressed in mouse NIH/3T3 cells assessed as reduction in RET phosphorylation at Y1062 residue at 1 to 100 nM measured after 2 hrs by Western blot analysis; format: cell-based; summary of the method: as §3
[13] = system: Proto-oncogene tyrosine-protein kinase receptor Ret (Homo sapiens), P07949 [C634R]; assay: Inhibition of RET isoform 9 C634R mutant (unknown origin) expressed in rat Rat1 assessed as reduction in RET phosphorylation at Y905 residue at 0.3 nM measured after 2 hrs by Western blot analysis; format: cell-based; summary of the method: as §2
[14] = Inhibition of NCOA4/RET […] (unknown origin) expressed in mouse BAF3 cells assessed as reduction in cell proliferation supplemented with fresh medium containing compound for every 2 to 3 days and measured daily; format: cell-based
[15] = system: Proto-oncogene tyrosine-protein kinase receptor Ret (Homo sapiens), P07949 [M918T]; assay: Inhibition of Ret isoform 9 M918T mutant in human MZ-CRC-1 cells assessed as reduction in phosphorylation at Y1062 residue at 0.3 to 30 nM measured after 2 hrs by Western blot analysis; format: cell-based
[16] = biological target: Macrophage colony-stimulating factor 1 receptor (Homo sapiens, UniProt P07333); assay: Inhibition of recombinant human His-tagged CSF1R cytoplasmic domain (538 to 910 residues) expressed in baculovirus expression system using peptide substrate preincubated for 60 mins followed by substrate addition by microfluidic assay
Sequence of Macrophage colony-stimulating factor 1 receptor (P07333 whole entry, the tested form may be a part): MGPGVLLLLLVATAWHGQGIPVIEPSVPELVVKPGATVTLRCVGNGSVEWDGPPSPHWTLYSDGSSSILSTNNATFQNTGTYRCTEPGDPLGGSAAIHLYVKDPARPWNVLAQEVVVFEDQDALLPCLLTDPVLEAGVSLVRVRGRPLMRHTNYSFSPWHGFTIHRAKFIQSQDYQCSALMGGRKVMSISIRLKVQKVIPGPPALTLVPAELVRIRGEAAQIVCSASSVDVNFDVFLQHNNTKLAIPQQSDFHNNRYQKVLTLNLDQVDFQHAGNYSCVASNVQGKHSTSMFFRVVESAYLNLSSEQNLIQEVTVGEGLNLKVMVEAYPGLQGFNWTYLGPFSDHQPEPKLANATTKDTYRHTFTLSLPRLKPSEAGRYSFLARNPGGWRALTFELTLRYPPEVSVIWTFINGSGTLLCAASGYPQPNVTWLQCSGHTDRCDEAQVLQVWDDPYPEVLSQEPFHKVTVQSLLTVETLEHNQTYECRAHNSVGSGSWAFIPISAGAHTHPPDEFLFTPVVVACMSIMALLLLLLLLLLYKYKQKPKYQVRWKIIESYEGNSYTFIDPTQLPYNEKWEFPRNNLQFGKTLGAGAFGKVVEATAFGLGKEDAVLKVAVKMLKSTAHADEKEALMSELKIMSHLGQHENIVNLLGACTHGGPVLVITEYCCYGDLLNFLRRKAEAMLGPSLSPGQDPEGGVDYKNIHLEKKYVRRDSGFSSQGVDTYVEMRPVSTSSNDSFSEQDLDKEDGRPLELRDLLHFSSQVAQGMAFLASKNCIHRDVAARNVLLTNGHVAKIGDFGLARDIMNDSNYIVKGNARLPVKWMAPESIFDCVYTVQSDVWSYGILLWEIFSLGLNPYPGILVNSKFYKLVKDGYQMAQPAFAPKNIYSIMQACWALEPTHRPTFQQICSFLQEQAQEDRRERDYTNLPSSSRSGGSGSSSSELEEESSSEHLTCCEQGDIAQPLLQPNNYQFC

[17] = biological target: Voltage-gated inwardly rectifying potassium channel KCNH2 (Homo sapiens, UniProt Q12809); assay: Inhibition of human ERG expressed in HEK293 cells by patch clamp assay
Sequence of Voltage-gated inwardly rectifying potassium channel KCNH2 (Q12809 whole entry): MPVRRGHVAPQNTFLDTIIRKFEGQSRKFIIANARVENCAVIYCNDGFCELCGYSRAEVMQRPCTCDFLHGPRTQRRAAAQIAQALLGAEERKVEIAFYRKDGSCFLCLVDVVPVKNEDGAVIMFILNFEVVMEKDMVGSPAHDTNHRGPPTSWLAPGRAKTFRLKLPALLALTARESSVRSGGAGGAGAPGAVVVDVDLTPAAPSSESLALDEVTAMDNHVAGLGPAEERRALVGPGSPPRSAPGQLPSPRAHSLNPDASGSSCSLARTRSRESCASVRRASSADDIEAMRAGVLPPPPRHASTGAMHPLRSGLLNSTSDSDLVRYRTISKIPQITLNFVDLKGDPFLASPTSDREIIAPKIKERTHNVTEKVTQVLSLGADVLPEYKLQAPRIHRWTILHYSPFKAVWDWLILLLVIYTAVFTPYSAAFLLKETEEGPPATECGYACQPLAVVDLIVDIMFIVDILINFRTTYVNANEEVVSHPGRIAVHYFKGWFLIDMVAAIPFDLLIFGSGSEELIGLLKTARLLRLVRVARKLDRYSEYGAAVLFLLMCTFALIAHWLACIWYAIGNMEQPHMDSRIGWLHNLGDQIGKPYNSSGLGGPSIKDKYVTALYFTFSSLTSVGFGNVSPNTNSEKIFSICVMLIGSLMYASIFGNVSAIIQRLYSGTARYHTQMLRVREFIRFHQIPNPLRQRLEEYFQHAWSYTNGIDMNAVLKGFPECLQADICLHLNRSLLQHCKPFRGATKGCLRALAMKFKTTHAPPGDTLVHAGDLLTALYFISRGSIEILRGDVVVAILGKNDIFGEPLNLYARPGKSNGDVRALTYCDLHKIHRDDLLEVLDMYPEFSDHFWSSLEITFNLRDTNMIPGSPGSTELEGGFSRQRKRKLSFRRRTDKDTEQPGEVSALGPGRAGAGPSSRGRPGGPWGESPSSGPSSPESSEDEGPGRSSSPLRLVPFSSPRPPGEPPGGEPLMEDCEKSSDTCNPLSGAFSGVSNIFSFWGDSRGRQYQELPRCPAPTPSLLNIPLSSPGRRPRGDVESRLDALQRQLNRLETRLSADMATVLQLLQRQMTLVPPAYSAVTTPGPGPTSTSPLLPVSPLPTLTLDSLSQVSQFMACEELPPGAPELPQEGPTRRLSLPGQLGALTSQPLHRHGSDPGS

Activity [2]: inactive | Activity (Homo sapiens [3]): inactive | Activity [4]: > 90% | inhibition [7]: Active | inhibition [10]: Active | inhibition [13]: Active | inhibition [15]: Active | IC50 [16]: 0.046 µM
Compound: CC(C)(C)c1cc(NC(=O)Cc2ccc(-n3cnc4cc(-c5ccc(S(C)(=O)=O)cc5)ccc43)cc2)no1
Activity (A549): inactive | IC50 [1]: > 0.1 µM | IC50 (8505C): > 0.1 µM | IC50 (BCPAP): > 0.1 µM | inhibition (Mus musculus [5]): inactive | inhibition (Mus musculus [6]): Active | IC50 (PC-9): > 0.1 µM | Activity [8]: Non-Toxic | inhibition (Mus musculus [9]): Active | inhibition (Homo sapiens [11]): Active | inhibition (Homo sapiens [12]): Active | IC50 [14]: 0.0031 µM | IC50 [17]: 7.57 µM
